# Results published in ChEMBL document CHEMBL1153447, “Synthesis, cytotoxic and combined cDDP activity of new stable curcumin derivatives” (Bioorg Med Chem, 2009).
# Legend:
# 2008 [1] = test: Cytotoxicity against cisplatin-sensitive human 2008 cells at 10 uM after 72 hrs by crystal violet dye assay; assay type: functional
# Procedure, shortened: (§1)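 2008 ovarian carcinoma cells or the cisplatin-resistant C13* subline, grown in RPMI 1640 with 10% heat-inactivated FBS and gentamycin, 5% CO2, 37 °C, mycoplasma-negative. Seeded 4 × 10^4 cells/well, exposed 24 h later to compound for 3 days. Crystal violet stain solubilized in acidic isopropanol, absorbance read at 540 nm versus untreated controls. IC50 taken from dose–response curves. Mean of three experiments run in duplicate.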
# Vero [2] = test: Cytotoxicity against african green monkey Vero cells at 10 uM after 72 hrs by crystal violet dye assay; assay type: cell-based; conditions: chlorocebus sabaeus
# Procedure, shortened: (§2)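 Vero cells (African green monkey kidney) grown in MEM with 10% heat-inactivated fetal calf serum, penicillin G and streptomycin, 5% CO2, 37 °C. Seeded 4 × 10^4 cells/well, exposed 24 h later to compound for 3 days. Methanol-fixed, crystal violet-stained, dye solubilized in acidic isopropanol, absorbance read at 540 nm. Cytotoxicity is calculated against untreated controls. Mean of three experiments run in duplicate.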
# [3] = Cytotoxicity against cisplatin-resistant human C13 cells after 72 hrs by crystal violet dye assay; assay type: functional, cell-based; conditions: C13, 72 h; procedure, shortened: as §1
# Vero [4] = test: Cytotoxicity against african green monkey Vero cells after 72 hrs by crystal violet dye assay; assay type: cell-based; conditions: Chlorocebus sabaeus; procedure, shortened: as §2
# 2008 [5] = test: Resistant factor, ratio of IC50 for cisplatin-resistant human C13 cells to IC50 for cisplatin-sensitive human 2008 cells; assay type: functional
# Procedure, shortened: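 RF^I is the IC50 in C13* cells divided by the IC50 in parental 2008 cells. Both IC50s come from a 3-day crystal violet dose–response assay, read at 540 nm.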
# [6] = Cytotoxicity against cisplatin-resistant human C13 cells at 10 uM after 72 hrs by crystal violet dye assay; assay type: functional; procedure, shortened: as §1
# 2008 [7] = test: Cytotoxicity against cisplatin-sensitive human 2008 cells after 72 hrs by crystal violet dye assay; assay type: functional, cell-based; conditions: Homo sapiens, 2008, 72 h; procedure, shortened: as §1
# Vero [8] = test: Resistance factor, ratio of IC50 for african green monkey Vero cells to IC50 for cisplatin-resistant human C13 cells
# Procedure, shortened: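 RF^II is the IC50 in Vero cells divided by the IC50 in C13* cells. Each IC50 comes from a 3-day crystal violet dose–response assay, read at 540 nm.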
# Vero [9] = test: Cytotoxicity against african green monkey Vero cells at 5 uM after 72 hrs by crystal violet dye assay; assay type: cell-based; conditions: chlorocebus sabaeus; procedure, shortened: as §2
# [10] = Cytotoxicity against african green monkey Vero cells assessed as inhibition of growth at 750 uM after 72 hrs by crystal violet dye assay; assay type: cell-based; conditions: chlorocebus sabaeus, read-out: Activity; procedure, shortened: as §2
# 2008 [11] = test: Cytotoxicity against cisplatin-sensitive human 2008 cells at 750 uM after 72 hrs by crystal violet dye assay; assay type: functional; procedure, shortened: as §1
# [12] = Cytotoxicity against cisplatin-resistant human C13 cells at 750 uM after 72 hrs by crystal violet dye assay; assay type: functional; procedure, shortened: as §1
# [13] = Cytotoxicity against african green monkey Vero cells assessed as cell survival at 750 uM after 72 hrs by crystal violet dye assay; assay type: cell-based; conditions: chlorocebus sabaeus, read-out: Activity; procedure, shortened: as §2
SMILES,Activity 2008 [1],Activity (Vero [2]),IC50 [3],IC50 (Vero [4]),Ratio IC50 2008 [5],Activity [6],IC50 2008 [7],Ratio IC50 (Vero [8]),Activity (Vero [9]),"inhibition at 72 h, 750 µM [10]",Activity 2008 [11],Activity [12],"viability at 72 h, 750 µM [13]"
COc1cc(/C=C/C(=O)CC(=O)/C=C/c2ccc(O)c(OC)c2)ccc1O [CURCUMIN],90%,25%,17 µM,22 µM,3.4,45%,5 µM,1.3,10%,–,–,–,–
COc1cc(/C=C/C(=O)CC(=O)/C=C/c2ccc(O[C@@H]3O[C@H](CO)[C@@H](O)[C@H](O)[C@H]3O)c(OC)c2)ccc1O[C@@H]1O[C@H](CO)[C@@H](O)[C@H](O)[C@H]1O,–,–,840 µM,–,3.8,–,220 µM,–,–,20%,–,–,–
O=C(/C=C/c1ccc(O[C@@H]2O[C@H](CO)[C@@H](O)[C@H](O)[C@H]2O)c(O)c1)CC(=O)/C=C/c1ccc(O[C@@H]2O[C@H](CO)[C@@H](O)[C@H](O)[C@H]2O)c(O)c1,–,–,–,–,>2,–,480 µM,–,–,–,70%,15%,80%
O=C(/C=C/c1ccc(O[C@@H]2O[C@H](CO)[C@@H](O)[C@H](O)[C@H]2O)cc1)CC(=O)/C=C/c1ccc(O[C@@H]2O[C@H](CO)[C@@H](O)[C@H](O)[C@H]2O)cc1,–,–,83 µM,330 µM,3.8,–,22 µM,3.97,–,–,–,–,–
